Results as given in ChEMBL document CHEMBL1139586, “A linear discrimination analysis based virtual screening of trichomonacidal lead-like compounds: outcomes of in silico studies supported by experimental results” (2005).

Key:
Assay type in all cases: functional
[1] = system: Trichomonas vaginalis; assay: In vitro cytostatic activity against Trichomonas vaginalis at a dose of 1 ug/ml after 24 hours
In short: (§1)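 T. vaginalis JH31A cultured in modified Diamond medium plus equine serum, 37 °C, 5% CO2. Compounds added at 100, 10 and 1 µg/ml 6 h post-seeding (0 h). Neubauer-chamber counts of viable parasites at 24 and 48 h. Cytostatic activity is the percentage growth inhibition relative to untreated controls.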

[2] = system: Trichomonas vaginalis; assay: In vitro cytostatic activity against Trichomonas vaginalis at a dose of 1 ug/ml after 48 hours; in short: as §1
[3] = system: Trichomonas vaginalis; assay: In vitro cytostatic activity against Trichomonas vaginalis at a dose of 10 ug/ml after 24 hours; in short: as §1
[4] = system: Trichomonas vaginalis; assay: In vitro cytostatic activity against Trichomonas vaginalis at a dose of 10 ug/ml after 48 hours; in short: as §1
[5] = system: Trichomonas vaginalis; assay: In vitro cytocidal activity against Trichomonas vaginalis at a dose of 100 ug/ml after 24 hours
In short: (§2)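 T. vaginalis strain JH31A grown in modified Diamond medium with equine serum at 37 °C, 5% CO2. Test agents added 6 h after seeding (0 h). Viable protozoa counted by Neubauer chamber after 24 and 48 h incubation at 37 °C. Cytocidal activity is the percentage reduction in viable organisms relative to untreated controls, from microscopic counts.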

[6] = system: Trichomonas vaginalis; assay: In vitro cytocidal activity against Trichomonas vaginalis at a dose of 100 ug/ml after 48 hours; in short: as §2
[7] = system: Trichomonas vaginalis; assay: In vitro cytostatic activity against Trichomonas vaginalis at a dose of 100 ug/ml after 24 hours; in short: as §1
[8] = system: Trichomonas vaginalis; assay: In vitro cytostatic activity against Trichomonas vaginalis at a dose of 100 ug/ml after 48 hours; in short: as §1
[9] = system: Trichomonas vaginalis; assay: In vitro cytocidal activity against Trichomonas vaginalis at a dose of 1 mg/mL after 24 hours; in short: as §2
[10] = system: Trichomonas vaginalis; assay: In vitro cytocidal activity against Trichomonas vaginalis at a dose of 1 mg/mL after 48 hours; in short: as §2
[11] = system: Trichomonas vaginalis; assay: In vitro cytocidal activity against Trichomonas vaginalis at a dose of 2 mg/ml after 24 hours; in short: as §2
[12] = system: Trichomonas vaginalis; assay: In vitro cytocidal activity against Trichomonas vaginalis at a dose of 2 mg/ml after 48 hours; in short: as §2
[13] = system: Trichomonas vaginalis; assay: In vitro cytocidal activity against Trichomonas vaginalis at a dose of 0.5 mg/ml after 24 hours; in short: as §2
[14] = system: Trichomonas vaginalis; assay: In vitro cytocidal activity against Trichomonas vaginalis at a dose of 0.5 mg/ml after 48 hours; in short: as §2
[15] = system: Trichomonas vaginalis; assay: In vitro cytocidal activity against Trichomonas vaginalis at a dose of 10 ug/ml after 48 hours; in short: as §2

| Compound | Cytostatic activity [1] [%] | Cytostatic activity [2] [%] | Cytostatic activity [3] [%] | Cytostatic activity [4] [%] | Cytocidal activity [5] [%] | Cytocidal activity [6] [%] | Cytostatic activity [7] [%] | Cytostatic activity [8] [%] | Cytocidal activity [9] [%] | Cytocidal activity [10] [%] | Cytocidal activity [11] [%] | Cytocidal activity [12] [%] | Cytocidal activity [13] [%] | Cytocidal activity [14] [%] | Cytocidal activity [15] [%] |
| --- | --- | --- | --- | --- | --- | --- | --- | --- | --- | --- | --- | --- | --- | --- | --- |
| O=C1CN(CCCCCCCl)c2ccc([N+](=O)[O-])cc2N1 | 8.76 | 0 | 79.28 | 30.56 | 99.15 | 99.83 | – | – | – | – | – | – | – | – | – |
| CN1CC(=O)Nc2cc([N+](=O)[O-])ccc21 | 0 | 8.32 | 59.05 | 13.97 | 100 | 100 | – | – | – | – | – | – | – | – | – |
| O=C1Nc2cc([N+](=O)[O-])ccc2N2Cc3ccccc3CC12 (centres undefined) | 0 | 0 | 51.82 | 37.15 | – | – | 85.53 | 81.25 | – | – | – | – | – | – | – |
| O=C1Nc2cc([N+](=O)[O-])ccc2N2CCCC12 (centres undefined) | 11.09 | 17.32 | 33.48 | 54.22 | 59.99 | 100 | – | – | – | – | – | – | – | – | – |
| Cc1ncc([N+](=O)[O-])n1CCO [METRONIDAZOLE] | – | – | – | – | – | – | – | – | 99.18 | 99.72 | 99.63 | 100 | 98.19 | 98.79 | – |
| CN1C(=O)CN(CCCCCCl)c2ccc([N+](=O)[O-])cc21 | 0 | 69.96 | 72.68 | – | 100 | 100 | – | – | – | – | – | – | – | – | 93.94 |
| O=C1Nc2cc([N+](=O)[O-])ccc2N2CCCCC12 (centres undefined) | 0 | 0 | 57.45 | 75.15 | 98.43 | 100 | – | – | – | – | – | – | – | – | – |
| CN1C(=O)C[N+](C)(C)c2ccc([N+](=O)[O-])cc21.[Cl-] | 0.17 | 0.78 | 72.85 | 1.13 | 100 | 100 | – | – | – | – | – | – | – | – | – |
| CN1CC(=O)N(C)c2cc([N+](=O)[O-])ccc21 | 0 | 0 | 71.11 | – | 100 | 100 | – | – | – | – | – | – | – | – | 92.03 |
